Source: ChEMBL document CHEMBL1121685, “Development of new mitomycin C and porfiromycin analogues” (J Med Chem, 1981)

Tests used:
Mus musculus [1] = test: Effect of compound on total white blood cell count in BDG1 male mice, after intraperitoneal administration at a dose of 59.0 mg/kg on day 3; assay type: functional
Method in brief: (§1)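 Single ip dose given on day 0 to BDG₁ male mice. Total white blood cell count measured on days 3, 5 and 7, expressed as % change from control. Highest dose was at the LD₅₀, or at twice the optimal dose where so footnoted. Significance reported at p ≤ 0.05 and p ≤ 0.01. D marks death of one or more mice.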

Mus musculus [2] = test: Antitumor activity against P-388 murine leukemia cells in CDF1 female mice after intraperitoneal administration at the specified optimal dose of 25.6 mg/kg; assay type: functional
Mus musculus [3] = test: Minimum effective dose that show activity against P-388 murine leukemia cells in CDF1 female mice, after intraperitoneal administration (optimal dose is 25.6 mg/kg); assay type: functional; conditions: P388, ip, read-out: MED
Method in brief: (§2)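 10⁶ P-388 ascites cells implanted ip in CDF₁ female mice. Six mice per dose, 10 saline-injected controls, and a concurrent mitomycin C reference group. %T/C = median survival time of treated/control × 100. MED is the lowest dose giving %T/C > 125. Therapeutic ratio = optimal dose/MED.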

Mus musculus [4] = test: Effect of compound on total white blood cell count in BDG1 male mice, after intraperitoneal administration at a dose of 33.18 mg/kg on day 7; assay type: functional
Method in brief: (§3)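 Single ip dose given on day 0 to BDG1 male mice over a descending dose series. Total white blood cell count is expressed as % change from untreated control on days 3, 5 and 7. Significance is flagged at p ≤ 0.05 and p ≤ 0.01.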

[5] = Therapeutic ratio is expressed as ratio of optimal dose and minimum effective dose; assay type: ADME; conditions: mouse; read-out: TR; method in brief: as §2
Mus musculus [6] = test: Effect of compound on total white blood cell count in BDG1 male mice, after intraperitoneal administration at a dose of 44.25 mg/kg on day 5; assay type: functional; method in brief: as §1
Mus musculus [7] = test: Effect of compound on total white blood cell count in BDG1 male mice, after intraperitoneal administration at a dose of 59.0 mg/kg on day 7; assay type: functional; method in brief: as §1
Mus musculus [8] = test: Effect of compound on total white blood cell count in BDG1 male mice, after intraperitoneal administration at a dose of 33.18 mg/kg on day 3; assay type: functional; method in brief: as §3
Mus musculus [9] = test: Effect of compound on total white blood cell count in BDG1 male mice, after intraperitoneal administration at a dose of 33.18 mg/kg on day 5; assay type: functional; method in brief: as §3
Mus musculus [10] = test: Effect of compound on total white blood cell count in BDG1 male mice, after intraperitoneal administration at a dose of 44.25 mg/kg on day 7; assay type: functional; method in brief: as §1
Mus musculus [11] = test: Effect of compound on total white blood cell count in BDG1 male mice, after intraperitoneal administration at a dose of 59.0 mg/kg on day 5; assay type: functional; method in brief: as §1
Mus musculus [12] = test: Effect of compound on total white blood cell count in BDG1 male mice, after intraperitoneal administration at a dose of 44.25 mg/kg on day 3; assay type: functional; method in brief: as §1
Mus musculus [13] = test: Antitumor activity against P-388 murine leukemia cells in CDF1 female mice after intraperitoneal administration at the specified optimal dose of 12.8 mg/kg; assay type: functional
Mus musculus [14] = test: Effect of compound on total white blood cell count in BDG1 male mice, after intraperitoneal administration at a dose of 6.4 mg/kg on day 5; assay type: functional; method in brief: as §1
Mus musculus [15] = test: Effect of compound on total white blood cell count in BDG1 male mice, after intraperitoneal administration at a dose of 25.6 mg/kg on day 3 (highest dose was twice the optimal dose); assay type: functional
Mus musculus [16] = test: Effect of compound on total white blood cell count in BDG1 male mice, after intraperitoneal administration at a dose 6.4 mg/kg on day 7; assay type: functional
Method in brief: (§4)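 BDG₁ male mice received a single ip dose on day 0. The dose series topped out at the LD₅₀ level, or at twice the optimal dose for some agents. Total white blood cell count was taken on days 3, 5 and 7 and expressed as % change from untreated controls. Significance was set at p ≤ 0.05 or p ≤ 0.01.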

Mus musculus [17] = test: Effect of compound on total white blood cell count in BDG1 male mice, after intraperitoneal administration at a dose of 6.4 mg/kg on day 3; assay type: functional; method in brief: as §1
Mus musculus [18] = test: Effect of compound on total white blood cell count in BDG1 male mice, after intraperitoneal administration at a dose of 12.8 mg/kg on day 3; assay type: functional; method in brief: as §4
Mus musculus [19] = test: Effect of compound on total white blood cell count in BDG1 male mice, after intraperitoneal administration at a dose of 12.8 mg/kg on day 5; assay type: functional; method in brief: as §4
Mus musculus [20] = test: Effect of compound on total white blood cell count in BDG1 male mice, after intraperitoneal administration at a dose of 45 mg/kg on day 5; assay type: functional; method in brief: as §1
Mus musculus [21] = test: Effect of compound on total white blood cell count in BDG1 male mice, after intraperitoneal administration at a dose of 33.8 mg/kg on day 3; assay type: functional; method in brief: as §3
Mus musculus [22] = organism: Mus musculus; test: Half-wave potential produced by the compound at their optimal dose; assay type: functional; design: unit not given here
Mus musculus [23] = test: Number of cured survivors, 45 days after administration of compound at a dose of 24 mg/kg/day in mice; assay type: functional
Mus musculus [24] = test: Effect of compound on total white blood cell count in BDG1 male mice, after intraperitoneal administration at a dose of 25.3 mg/kg on day 7; assay type: functional; method in brief: as §3
Mus musculus [25] = test: Effect of compound on total white blood cell count in BDG1 male mice, after intraperitoneal administration at a dose of 25.3 mg/kg on day 3; assay type: functional; method in brief: as §3
Mus musculus [26] = test: Number of tumored survivors, 45 days after administration of compound at a dose of 24 mg/kg/day in mice; assay type: functional
Mus musculus [27] = test: Effect of compound on total white blood cell count in BDG1 male mice, after intraperitoneal administration at a dose of 25.3 mg/kg on day 5; assay type: functional; method in brief: as §3
Mus musculus [28] = test: Effect of compound on total white blood cell count in BDG1 male mice, after intraperitoneal administration at a dose of 33.8 mg/kg on day 5; assay type: functional; method in brief: as §3
Mus musculus [29] = test: Activity of compound dose of 3 mg/kg/day against Murine B-16 Melanocarcinoma in mice; assay type: functional
Mus musculus [30] = test: Number of tumored survivors, 45 days after administration of compound at a dose of 12 mg/kg/day in mice; assay type: functional
Mus musculus [31] = test: Activity of compound dose of 24 mg/kg/day against Murine B-16 Melanocarcinoma in mice; assay type: functional
Mus musculus [32] = organism: Mus musculus; test: Degree of leukopenia produced by compound is assessed form Percent change in white cells on days 5; assay type: functional; method in brief: as §4
Mus musculus [33] = test: Effect of compound on total white blood cell count in BDG1 male mice, after intraperitoneal administration at a dose of 45 mg/kg on day 3; assay type: functional; method in brief: as §1
Mus musculus [34] = test: Activity of compound dose of 12 mg/kg/day against Murine B-16 Melanocarcinoma in mice; assay type: functional
Mus musculus [35] = test: Activity of compound dose of 1.5 mg/kg/day against Murine B-16 Melanocarcinoma in mice; assay type: functional
Mus musculus [36] = test: Activity of compound dose of 6 mg/kg/day against Murine B-16 Melanocarcinoma in mice; assay type: functional
Mus musculus [37] = test: Number of cured survivors, 45 days after administration of compound at a dose of 12 mg/kg/day in mice; assay type: functional
Mus musculus [38] = test: Effect of compound on total white blood cell count in BDG1 male mice, after intraperitoneal administration at a dose of 45 mg/kg on day 7; assay type: functional; method in brief: as §1
Mus musculus [39] = test: Effect of compound on total white blood cell count in BDG1 male mice, after intraperitoneal administration at a dose of 33.8 mg/kg on day 7; assay type: functional; method in brief: as §3

SMILES: C#CCNC1=C(C)C(=O)C2=C(C1=O)[C@H](COC(N)=O)C1(OC)[C@H]3[C@@H](CN21)N3C (stereo partly drawn)
- Change (Mus musculus [1]): -80%
- T/C (Mus musculus [2]): 300%
- minimal effective dose (Mus musculus [3]): 1.6 mg/kg
- Change (Mus musculus [4]): -49%
- selectivity ratio [5]: 16
- Change (Mus musculus [6]): -69%
- Change (Mus musculus [7]): -77%
- Change (Mus musculus [8]): -64%
- Change (Mus musculus [9]): -66%
- Change (Mus musculus [10]): -67%
- Change (Mus musculus [11]): -84%
- Change (Mus musculus [12]): -74%

SMILES: COC(=O)CNC1=C(C)C(=O)C2=C(C1=O)[C@H](COC(N)=O)C1(OC)[C@@H]3N[C@@H]3CN21 (stereo partly drawn)
- T/C (Mus musculus [13]): 300%
- Change (Mus musculus [14]): -55%
- selectivity ratio [5]: 32
- Change (Mus musculus [15]): -65%
- Change (Mus musculus [16]): -21%
- Change (Mus musculus [17]): -39%
- Change (Mus musculus [18]): -55%
- Change (Mus musculus [19]): -68%

SMILES: COC12[C@@H]3N[C@@H]3CN1C1=C(C(=O)C(NCC3CCCO3)=C(C)C1=O)[C@@H]2COC(N)=O (stereo partly drawn)
- Change (Mus musculus [20]): -72%
- Change (Mus musculus [21]): -58%
- E1/2 (Mus musculus [22]): -0.41
- Survivors (Mus musculus [23]): 4
- T/C (Mus musculus [2]): 289%
- minimal effective dose (Mus musculus [3]): 0.4 mg/kg
- Change (Mus musculus [24]): -19%
- Change (Mus musculus [25]): -44%
- Survivors (Mus musculus [26]): 3
- Change (Mus musculus [27]): -54%
- Change (Mus musculus [28]): -62%
- selectivity ratio [5]: 64
- T/C (Mus musculus [29]): 173%
- Survivors (Mus musculus [30]): 1
- T/C (Mus musculus [31]): 326%
- Change (Mus musculus [32]): -54%
- Change (Mus musculus [33]): -76%
- T/C (Mus musculus [34]): 240%
- T/C (Mus musculus [35]): 146%
- T/C (Mus musculus [36]): 179%
- Survivors (Mus musculus [37]): 1
- Change (Mus musculus [38]): -25%
- Change (Mus musculus [39]): -13%
